Measurements as given in ChEMBL document CHEMBL4808174, “Exploring Heteroaromatic Rings as a Replacement for the Labile Amide of Antiplasmodial Pantothenamides” (J Med Chem, 2021).
The source made the active and inactive calls. The rule behind the calls is not given here.

How the values were obtained:
[1] = Antiproliferative activity against human HFF cells assessed as cell proliferation at 200 uM incubated for 3 to 4 days in presence of 1 uM pantothenate by SYBR assay
[2] = Antiproliferative activity against human HFF cells assessed as cell proliferation at 100 uM incubated for 3 to 4 days in presence of 1 uM pantothenate by SYBR assay
[3] = Selectivity index, ratio of IC50 for human HFF cells to IC50 for Plasmodium falciparum in presence of 1 uM pantothenate; format: toxicity; details: HFF cells versus Plasmodium falciparum, read-out: Ratio IC50
Summary of the method: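 HFF cells grown 3-4 days in RPMI 1640 with 10% bovine calf serum and antibiotics, with compound up to 200 μM; SYBR Safe-based read-out. Selectivity index = HFF IC50 divided by P. falciparum IC50 at 1 μM pantothenate. Where HFF inhibition stayed below 50%, 200 μM (or 100 μM) was used as the HFF value to set limits.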

[4] = tested on: Plasmodium falciparum; test: Antiplasmodial activity against ring stage Plasmodium falciparum 3D7 infected in human erythrocytes assessed as inhibition of parasite growth incubated for 96 hrs in presence of 1 uM pantothenate by SYBR Green I dye based fluorescence assay; format: functional, organism-based; details: 3D7, Erythrocyte
Summary of the method: (§1)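 P. falciparum 3D7 ring stages at 0.5% parasitemia and 1% hematocrit in Albumax II medium. Where specified, 100 μM sodium pantothenate was added. Incubation 96 h, then freeze-thaw and SYBR Safe lysis-buffer fluorescence. Chloroquine 0.25-25 μM served as zero-proliferation control. Experiments in triplicate; 100 μM pantothenate data from two experiments.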

[5] = tested on: Plasmodium falciparum; test: Antiplasmodial activity against ring stage Plasmodium falciparum 3D7 infected in human erythrocytes assessed as inhibition of parasite growth incubated for 96 hrs in presence of 100 uM pantothenate by SYBR Green I dye based fluorescence assay; format: functional, organism-based; details: 3D7, Erythrocyte
Summary of the method: as §1

[6] = Apparent permeability of the compound across apical to basolateral side in human Caco-2 cells at 20 uM
[7] = Metabolic stability in human liver microsomes assessed as half life at 1 uM in presence or absence of NADPH regenerating system by LC-MS analysis; format: ADME, Microsome
Summary of the method: (§2)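 Stability in mouse or human liver microsomes was measured with and without an NADPH-regenerating system, giving in vitro t1/2 and intrinsic clearance in μL/min/mg protein.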

[8] = tested on: Plasmodium falciparum; test: Antiplasmodial activity against ring stage Plasmodium falciparum 3D7 infected in human erythrocytes assessed as inhibition of parasite growth incubated for 48 hrs by SYBR Green I dye based fluorescence assay; format: functional, organism-based; details: Erythrocyte
Summary of the method: (§3)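 Triple-sorbitol-synchronized 3D7 ring-stage cultures at 0.5% parasitemia and 1% hematocrit were exposed to compound at ten concentrations at 37 °C in 96% N₂, 3% CO₂, 1% O₂. After 5, 10, 24 or 48 h, cells were washed three times and resuspended without compound. Total culture time 96 h, then SYBR Safe fluorescence. Three experiments in triplicate.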

[9] = Drug degradation in human liver microsomes after 60 mins; format: ADME, Microsome; details: read-out: Drug degradation
Summary of the method: (§4)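 Degradation in mouse or human liver microsomes was followed over 60 min, with and without an NADPH-regenerating system.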

[10] = Drug concentration in BALB/c mouse plasma at 100 mg/kg/day, ip measured after 2 days; format: ADME, organism-based; details: whole blood, in the assay text read “whole blood” for “plasma”
Summary of the method: (§5)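 Dosing was 100 mg/kg ip in P. berghei-infected female BALB/c mice, repeated at 24 h. 10 μL tail whole blood was sampled by microsampling device at 3 h, at ~24 h (before the second dose) and at 48 h. Samples were extracted with 80% acetonitrile using diazepam as internal standard and quantified by LC-MS MRM against a spiked-blood standard curve of 5 ng/mL-20 μg/mL. LLQ was 16 or 17 nM. Mean of five mice.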

[11] = Drug concentration in BALB/c mouse plasma at 100 mg/kg/day, ip measured after 1 day; format: ADME, organism-based; details: whole blood, in the assay text read “whole blood” for “plasma”
Summary of the method: as §5

[12] = tested on: Plasmodium knowlesi; test: Antiplasmodial activity against Plasmodium knowlesi infected in human erythrocytes assessed as inhibition of parasite growth incubated for 72 hrs in presence of 1 uM pantothenate by SYBR Green I dye based fluorescence assay; format: functional, organism-based; details: Erythrocyte
[13] = Metabolic stability in mouse liver microsomes assessed as half life at 1 uM in presence or absence of NADPH regenerating system by LC-MS analysis; format: ADME, Microsome
Summary of the method: as §2

[14] = Metabolic stability in human liver microsomes assessed as intrinsic clearance at 1 uM in presence of absence of NADPH regenerating system measured per mg protein by LC-MS analysis; format: ADME, Microsome; details: read-out: CLH
Summary of the method: as §2

[15] = tested on: Plasmodium falciparum; test: Antiplasmodial activity against ring stage Plasmodium falciparum 3D7 infected in human erythrocytes assessed as inhibition of parasite growth incubated for 10 hrs by SYBR Green I dye based fluorescence assay; format: functional, organism-based; details: Erythrocyte
Summary of the method: as §3

[16] = tested on: Plasmodium berghei; test: Antiplasmodial activity against Plasmodium berghei ANKA infected in BALB/c mouse model of malaria assessed as reduction in parasitemia at 100 mg/kg/day, ip for 2 days by Giemsa staining based flow cytometry analysis; format: functional, organism-based; details: time 2.0 day
Summary of the method: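 Female BALB/c mice, 8-12 weeks, infected ip with 1 × 10⁵ P. berghei ANKA-infected erythrocytes. Once parasitemia reached 0.4-1.5% (5 mice per group), 100 mg/kg was given ip in 150 mM NaCl containing 20.9% v/v DMSO; second dose at 24 h. Daily tail-bleed parasitemia was read by Giemsa-stained thin smear or by flow cytometry (JC-1, Hoechst 33342, anti-CD45/CD71/TER119).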

[17] = Drug degradation in mouse liver microsomes after 60 mins; format: ADME, Microsome; details: read-out: Drug degradation
Summary of the method: as §4

[18] = Metabolic stability in mouse liver microsomes assessed as intrinsic clearance at 1 uM in presence or absence of NADPH regenerating system measured per mg protein by LC-MS analysis; format: ADME, Microsome; details: read-out: CLH
Summary of the method: as §2

[19] = Drug concentration in BALB/c mouse plasma at 100 mg/kg/day, ip measured after 3 hrs; format: ADME, organism-based; details: whole blood, in the assay text read “whole blood” for “plasma”
Summary of the method: as §5

[20] = tested on: Plasmodium falciparum; test: Antiplasmodial activity against ring stage Plasmodium falciparum 3D7 infected in human erythrocytes assessed as inhibition of parasite growth at 100 uM pretreated with compound followed by parasite infection by SYBR Green I dye based fluorescence assay; format: functional, organism-based; details: Erythrocyte
[21] = tested on: Plasmodium falciparum; test: Antiplasmodial activity against ring stage Plasmodium falciparum 3D7 infected in human erythrocytes assessed as inhibition of parasite growth incubated for 24 hrs by SYBR Green I dye based fluorescence assay; format: functional, organism-based; details: Erythrocyte
Summary of the method: as §3

Compound | proliferation at 200 µM [1] | proliferation at 100 µM [2] | selectivity ratio at 1 µM [3] | IC50 [4] | further results
CCCCCc1noc(CNC(=O)[C@H](O)C(C)(C)CO)n1 | 90% | 91% | > 37 | 5.3 µM | 
CCCCCCc1cc(CNC(=O)[C@H](O)C(C)(C)CO)no1 | 60% | 78% | > 830 | 0.24 µM | 
CCCCCc1cnc(CNC(=O)[C@H](O)C(C)(C)CO)o1 | 82% | 98% | > 8.6 | 23 µM | 
CCCCCc1nc(CNC(=O)[C@H](O)C(C)(C)CO)no1 | 100% | 111% | > 110 | 1.8 µM | IC50 [5]: > 12 µM
CCCCCCn1cc(CNC(=O)[C@H](O)C(C)(C)CO)nn1 |  |  |  | 0.055 µM | 
CCCCCc1cc(CNC(=O)[C@H](O)C(C)(C)CO)n[nH]1 | 89% | 88% | > 27 | 7.4 µM | 
CCCCCc1ccc(CNC(=O)[C@H](O)C(C)(C)CO)s1 | 16% | 58% | 35 | 2.8 µM | 
NNC(=O)N1C(=O)c2cc(S(=O)(=O)[O-])cc3c(N)c(S(=O)(=O)[O-])cc(c23)C1=O.[Li+].[Li+] [LUCIFER YELLOW] |  |  |  |  | Papp A→B at 20 µM [6]: < 1 ×10⁻⁶ cm/s
CCCCCn1cc(CNC(=O)[C@H](O)C(C)(C)CO)cn1 | 85% | 102% | > 5 | 34 µM | 
CCCCCCc1cc(CNC(=O)[C@H](O)C(C)(C)CO)on1 | 87% | 97% | > 90 | 2.2 µM | 
CCCCCc1nnc(CNC(=O)[C@H](O)C(C)(C)CO)o1 | 91% | 108% | > 2.8 | 71 µM | 
CC(C)(CO)[C@@H](O)C(=O)NCc1cc(CCc2ccccc2)no1 | 113% | 102% | > 18 | 11 µM | 
CCCCCc1cc(CNC(=O)[C@H](O)C(C)(C)CO)on1 | 88% | 100% | > 310 | 0.63 µM | IC50 [5]: > 12 µM
CCCCc1cc(CNC(=O)[C@H](O)C(C)(C)CO)no1 | 74% | 95% | > 2700 | 0.072 µM | 
CCCCCc1cc(CCNC(=O)[C@H](O)C(C)(C)CO)on1 | 95% | 97% | > 41 | 4.8 µM | 
CCCCc1cc(CNC(=O)[C@H](O)C(C)(C)CO)on1 | 101% | 97% | > 1000 | 0.19 µM | 
CCCCCc1nnc(CNC(=O)[C@H](O)C(C)(C)CO)s1 | 88% | 90% | > 200 | 0.96 µM | IC50 [5]: 26 µM
CCCCCn1cnc(CNC(=O)[C@H](O)C(C)(C)CO)n1 | 106% | 101% |  | > 100 µM | 
CCCCCn1cc(CNC(=O)[C@H](O)C(C)(C)CO)nn1 | 77% | 88% | > 3500 | 0.056 µM | half-life at 1 µM [7]: > 4.25 h; Activity [8]: Active; metabolised at 1 h [9]: < 15%; concentration at 48 h [10]: < 16 nM; concentration at 24 h [11]: < 16 nM; IC50 [12]: 0.028 µM; half-life at 1 µM [13]: > 4.25 h; Papp A→B at 20 µM [6]: 13 ×10⁻⁶ cm/s; microsomal CLint at 1 µM [14]: < 7 µL/min/mg; Activity [15]: inactive; IC50 [5]: > 0.25 µM; Activity [16]: inactive; metabolised at 1 h [17]: < 15%; microsomal CLint at 1 µM [18]: < 7 µL/min/mg; concentration at 3 h [19]: 1100 nM; Activity [20]: inactive; Activity [21]: Active
CC(C)NCC(O)COc1cccc2ccccc12 (stereo unspecified) [PROPRANOLOL] |  |  |  |  | Papp A→B at 20 µM [6]: 49 ×10⁻⁶ cm/s
CCCCCn1ncc(CNC(=O)[C@H](O)C(C)(C)CO)n1 | 103% | 97% | > 7.1 | 28 µM | 
CCCCCc1ncc(CNC(=O)[C@H](O)C(C)(C)CO)o1 | 35% | 87% | 1.2 | 80 µM | 
CC(C)(CO)[C@@H](O)C(=O)NCc1cc(CCc2ccccc2)on1 | 95% | 94% | > 33 | 5.9 µM | 
CCCCCn1cnc(CNC(=O)[C@H](O)C(C)(C)CO)c1 | 103% | 91% | > 14 | 14 µM | 
CCN(CC)CCCC(C)Nc1ccnc2cc(Cl)ccc12 (stereo unspecified) |  |  |  |  | Activity [20]: inactive
CCCCCc1nnc(CNC(=O)[C@H](O)C(C)(C)CO)[nH]1 | 71% | 84% | > 5 | 40 µM | 
